Wnt bcat act: activates Wnt/beta-catenin signaling in a reporter cell assay | activation, % at 9.35 µM | activator, plate reader | 1.2% of 300,000 active; in the data active = activation above about 30%, passing the limit was not always enough; inconclusive = no clear call, values can overlap the other calls
NSD2 HMT inh: blocks human histone methyltransferase NSD2; O96028; NSD2 peptide methylation, AlphaScreen, 120 min; inhibition, % at 12.5 µM; 0.54% of 310,000 active; in the data active = inhibition above about 50%
CASP6 VEID inh: blocks human caspase-6 cleavage activity | AID 686996 | inhibition, % at 12.5 µM | purified caspase-6, Z-VEID-R110 cleavage fluorescence | 0.53% of 350,000 active | P55212;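 active = mean inhibition across replicates at least about 35%, with every replicate also reaching that limit, limit read from the data; inconclusive = only one of the two criteria met; inactive = neither criterion met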
Target sequence (P55212 24-179 limits assumed): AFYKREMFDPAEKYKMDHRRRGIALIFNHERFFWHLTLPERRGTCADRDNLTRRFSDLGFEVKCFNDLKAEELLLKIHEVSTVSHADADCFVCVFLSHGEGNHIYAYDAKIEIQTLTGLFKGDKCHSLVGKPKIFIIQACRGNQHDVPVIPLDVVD
Target sequence (P55212 194-293 limits assumed): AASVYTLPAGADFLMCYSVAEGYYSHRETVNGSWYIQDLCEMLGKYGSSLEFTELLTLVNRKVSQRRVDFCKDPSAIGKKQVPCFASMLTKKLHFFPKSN
MITF TRPM1 HTS: activators of MITF-driven TRPM1 promoter activity in SK-MEL-5 cells; SK-MEL-5 TRPM1-promoter luciferase, 24 h; % of positive control, neutral wells = 0; activation, % at 12.5 µM; 0.75% of 300,000 active; AID 588334;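 active = mean activation of at least 80% with every replicate also reaching 80%; inconclusive = mean reaches 80% but some replicate falls short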
esBAF inh: inhibitors of esBAF chromatin remodeling in mouse ES cells; reporter increase, % at 12.5 µM; 2% of 350,000 active; Bmi1-luciferase knock-in reporter, 24 h; 100% = twice the neutral-well signal; in the data active = activation above about 40%; inconclusive = no clear call, values can overlap the other calls;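 note: a rise in the Bmi1 reporter signal indicates esBAF inhibition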
Xi reactivation: X-chromosome reactivation activator; 0.055% of 360,000 active; XiGFP mouse fibroblasts, % GFP-positive cells imaging, 3 d; cells co-treated with 5-aza-dC sensitizer; scaled so ellipticine positive control = 100%; activation, % at 7.58 µM;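 active = mean normalized replicate activation at least 10% and every replicate at or above 10%; inconclusive = only one of the two criteria met; inactive = mean below 10% and not all replicates reach 10%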
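Material: XiGFP fibroblasts, SV40-immortalized. Buffer or medium: DMEM plus 5-aza-dC sensitizer. Compound: single concentration per compound, delivered by pin transfer. Times: 3 days compound exposure. Controls: ellipticine 6 µM.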
A number is an active result; . = inactive; ? = inconclusive; / = not tested or not shown. The list is not random: actives were taken first. Their share in the collection is about 3%.

SMILES	Wnt bcat act	NSD2 HMT inh	CASP6 VEID inh	MITF TRPM1 HTS	esBAF inh	Xi reactivation
O=C(Nc1cccc(Cl)c1)Nc1ccc2c(c1)OCO2	31.6	.	/	.	58.0	/
Cc1c(C(=S)Nc2ccccc2)cnn1-c1ccccc1	?	.	/	96.4	/	.
c1cncc(-c2nc3ccccc3s2)c1	?	/	.	85	?	.
COc1ccc2[nH]c(=O)c(CNc3ccccc3OC)cc2c1	.	.	.	.	.	.
O=C(Nc1ccc(Oc2ccccc2)cc1)c1csc(COCCO)n1	/	.	.	/	.	.
Oc1ccc(NC(=S)N=Nc2c(O)[nH]c3ccc(Br)cc23)cc1	.	/	.	.	.	.
COc1ccc(-c2cc(C(=O)NC3CCCCC3)no2)cc1OC	.	.	.	.	.	.
O=C(Nc1nccs1)c1cc2sccc2n1Cc1ccc(F)cc1	/	.	/	.	.	/
Cc1ccc(NC(=O)c2ccc(OC(=O)c3cc4ccccc4o3)cc2)cc1	43	.	/	.	60	/
C[C@H]1CN(C)C(=O)c2cccc(N(C)C)c2O[C@H]1CN(C)C(=O)OC(C)(C)C	/	/	/	/	/	.
CC1CCCN(C2=C(NS(=O)(=O)c3ccc(Cl)cc3)C(=O)c3ccccc3C2=O)C1 (configuration not stated)	.	.	/	.	/	.
Cc1cccc(NC(=O)c2cc(-c3cc(Cl)ccc3O)n[nH]2)c1	/	/	/	108	71	/
CCOC(=O)Nc1ccc2c(c1)Cc1cc([N+](=O)[O-])ccc1-2	.	.	.	.	74.6	.
O=C(Nc1ccc(SC(F)F)cc1)c1ccc2nccnc2c1	/	.	.	.	122	/
C[C@H]1CN([C@@H](C)CO)C(=O)Cc2cc(NC(=O)CCC(F)(F)F)ccc2O[C@H]1CN(C)Cc1ccc2c(c1)OCO2	/	/	.	/	.	.
COC(=O)CN1C(=O)S/C(=C/c2cc(C)n(C)c2C)C1=O	?	.	/	.	57	/
CSCc1ccc(C(=O)NCCSc2ccc(Br)cc2)cc1	?	.	.	108	48	.
COC(=O)Cn1ncc2c(C)n(Cc3ccccc3)c(C)c2c1=O	.	/	.	.	52	.
O=C(CN1CCc2ccccc2C1)Nc1ccc(F)cc1	.	.	.	.	.	.
CNC(=O)c1ccc2snnc2c1	.	/	.	/	.	.
CCOc1ccc(C(=O)Nc2nnc(NC(=S)Nc3ccccc3)s2)cc1	.	.	.	.	.	.
CC=Cc1ccc2n(c1=O)C[C@@H]1[C@@H](CO)[C@H](C(=O)NCC)[C@H]2N1S(=O)(=O)c1cn(C)cn1 (mixture of isomers)	/	/	.	/	.	.
c1ccc2c(-c3nc(-c4ccncc4)no3)cccc2c1	/	.	/	.	46	/
Cc1ccc(NC(=O)CN2C(=O)S/C(=C\c3cc(C)n(-c4ccc(C(=O)O)cc4)c3C)C2=O)cc1	.	.	.	.	.	.
O=C(NC(=S)Nc1ccc(Br)cc1)C1CCCCC1	.	.	.	.	.	.
SMILES	Wnt bcat act	NSD2 HMT inh	CASP6 VEID inh	MITF TRPM1 HTS	esBAF inh	Xi reactivation
O=C(Nc1ccc2ccccc2c1)c1cc(F)c(F)cc1Cl	.	.	.	/	78	.
C/C(=N\NC(=O)c1ccccn1)C12CC3CC(CC(C3)C1)C2	.	.	/	.	49.5	/
Cc1ccc(NC(=O)Nc2ccc3c(c2)nc(C)n3C)cc1	/	.	.	.	/	.
N#C/C(=C\c1ccccn1)c1nc2ccccc2s1	.	.	.	.	.	.
O=C(NCCc1c[nH]c2ccccc12)c1cnc2sccn2c1=O	.	/	.	.	75.6	.
Cc1ccc(C(=O)CCC2CCCC2=O)cc1 (configuration not stated)	/	.	/	.	57	/
Cc1cc(Br)cc(Cl)c1OCC(=O)N1CCN(C(=O)c2ccco2)CC1	59.1	.	.	.	.	.
CCCCCCSc1nsc(NC(C)=O)n1	/	.	.	.	60	/
COC(=O)C[C@H]1C[C@H]2c3cc(NC(=O)Nc4ccc(F)cc4)ccc3O[C@H]2[C@H](CO)O1	/	/	/	/	.	.
C[C@H]1CCCCO[C@H](CN(C)C(=O)NC2CCCCC2)[C@@H](C)CN([C@@H](C)CO)C(=O)c2cc(NS(=O)(=O)c3cccs3)ccc2O1	/	/	.	/	.	.
Cc1ccc(C(c2c(C)nn(-c3ccccc3)c2N)c2c(C)nn(-c3ccccc3)c2N)cc1	.	.	.	.	/	.
CC(=O)c1ccc(Nc2ccc(-c3ccccc3C)nn2)cc1	39	.	.	85	83	.
CCn1c(C)cc(/C=C2/SC(=O)N(C(C)C(=O)OC)C2=O)c1C (configuration not stated)	47	.	.	?	.	.
C=CCSc1n[nH]c(-c2ccccc2)n1	/	.	/	.	53	/
COc1ccc(S(=O)(=O)Nc2ccc3c(c2)C(=O)N([C@@H](C)CO)C[C@@H](C)[C@H](CN(C)S(=O)(=O)c2ccc(C)cc2)OCCCC[C@@H](C)O3)cc1	/	/	.	/	.	.
CN(CCCC1CCCC1)C(=O)CCc1nnc(-c2ccccc2)o1	.	.	.	.	84	.
O=C(Nc1ccc(F)c(Cl)c1)c1cc(C2CCCN(C(=O)CCc3ccccc3)C2)on1 (configuration not stated)	.	.	.	/	46.9	.
[O-]/[N+](=C\c1ccccc1)c1ccc(Br)cc1	32	/	.	.	75	.
O=C(Nc1ccc(C(F)(F)F)cc1)c1ccc2nc[nH]c2c1	.	.	.	.	.	.
CC(=O)Nc1cccc2c1O[C@H](CN(C)C(C)=O)[C@@H](C)CN(C)C2=O	/	/	/	/	/	.
O=C(c1cc(-c2cccc(Cl)c2)on1)N1CCCC1	39.6	.	.	.	.	.
Fc1cccc(Cn2ccc(-c3ccc4c(c3)OCO4)n2)c1	/	.	/	/	64	/
NCc1csc(NC(=O)Nc2cccc(Cl)c2)n1	.	.	.	/	.	.
O=C(NCCc1c[nH]c2ccccc12)c1ccc(F)cc1F	.	.	.	.	57.2	.
O=C(Nc1ccccc1Cl)N1[C@H](CO)[C@@H]2c3ccccc3NC[C@@H]21	/	/	.	/	61.0	.
SMILES	Wnt bcat act	NSD2 HMT inh	CASP6 VEID inh	MITF TRPM1 HTS	esBAF inh	Xi reactivation
CC1(C)Cc2c(sc(NC(=O)C(=O)N3CCCC3)c2C(N)=O)CO1	.	.	.	.	/	.
COc1ccc(NC(=O)C(F)(OC)C(F)(F)F)c(OC)c1 (configuration not stated)	.	.	55	.	.	/
COCC1CCN(C(=O)c2cc(COc3cncc(Cl)c3)on2)C1 (configuration not stated)	.	.	.	.	.	.
Cc1ccc(NC(=O)c2ccc(OC(=O)c3ccco3)cc2)cc1	.	.	.	121	54	/
CCCCc1nc2cc(C(=O)N3CCCC(COC)C3)ccc2o1 (configuration not stated)	.	.	.	.	62.9	.
CCOc1ccc(-c2csc(NC(=O)C3CCCO3)n2)cc1 (configuration not stated)	/	.	/	.	.	/
COc1ccc(-c2ccc(SCC(=O)Nc3nnc(C)s3)nn2)cc1	35	.	.	.	/	.
Clc1ccc(-c2nnc(-c3ccccc3Cl)o2)cc1	/	.	/	.	.	/
